PubChem BioAssay AID652250 (Vanderbilt Specialized Chemistry Center, 2013)
Activity calls are given as the source filed them.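 How the source made its calls: active means compounds leaving under half of the peptide-driven platelet calcium rise; inactive means the rest.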

These compounds were tested against Proteinase-activated receptor 4 (Homo sapiens) (UniProt Q96RI0) (assay: PAR4 antagonists in human platelets, cell-based, single concentration, washed platelets, Fluo4 calcium (AID 652250)). Details: PAR4-AP calcium Fluo4 fluorescence.
Chain of Proteinase-activated receptor 4 (Homo sapiens) (Q96RI0 whole entry, looked up): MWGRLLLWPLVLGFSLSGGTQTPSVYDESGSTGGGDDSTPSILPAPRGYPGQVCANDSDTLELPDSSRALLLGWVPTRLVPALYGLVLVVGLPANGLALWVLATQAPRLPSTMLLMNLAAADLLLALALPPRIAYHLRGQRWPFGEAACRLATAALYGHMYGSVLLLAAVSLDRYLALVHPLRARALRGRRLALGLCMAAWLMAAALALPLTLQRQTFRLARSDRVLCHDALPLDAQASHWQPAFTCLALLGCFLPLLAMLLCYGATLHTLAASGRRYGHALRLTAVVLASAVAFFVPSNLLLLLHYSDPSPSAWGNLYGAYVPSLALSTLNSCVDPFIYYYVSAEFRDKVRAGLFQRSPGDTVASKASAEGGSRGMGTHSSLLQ
How it was run: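 Assay system: Fluo4-AM-loaded washed human platelets / Quantity: 10^8 platelets/mL / Detection: fluorescence at 480/540 nm, 1 s intervals / Also added: 80 µM PAR4-AP / Benchmarks: PAR4-AP-stimulated DMSO control (100%) / Replicates: triplicate wells / Read-out: peak minus basal RFU as % of per-donor DMSO control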
For `COc1ccc(-c2cn(Cc3cccc(S(C)(=O)=O)c3)c3ccccc23)cn1`, the IC50 was 10 µM. For `Fc1ccc(-c2cn(Cc3ccccc3)c3ccccc23)cn1`, the IC50 was 10 µM. `COc1ccc(-c2cn(Cc3ccccc3)c3ccccc23)cc1` gave an IC50 of 10 µM. `COc1cccc(Cn2cc(-c3ccc(OC)nc3)c3ccccc32)c1` showed an IC50 of 14.6 µM. Compound `COc1ccc(-c2cn(Cc3cccc(F)c3)c3ccccc23)cn1` has an IC50 of 3.85 µM.

Same assay, conditions: PAR4-AP calcium Fluo4 fluorescence, at 10 µM, active compounds read low
`Cn1cc(-c2cn(Cc3ccccc3)c3ccccc23)cn1` was tested, and the “% of max PAR4-AP calcium response” value was “inactive”. With `Cc1nc(-c2cnn(-c3ccccc3)c2)c2cc(C)oc2n1` the “% of max PAR4-AP calcium response” value was “inactive”. `Fc1ccc(OCCn2cc(C(=S)N3CCCCC3)c3ccccc32)cc1` was tested, and the “% of max PAR4-AP calcium response” value was “inactive”. `Cn1cc(CC(=O)N2CCN(c3ccc([N+](=O)[O-])cc3)CC2)c2ccccc21` was tested, and the “% of max PAR4-AP calcium response” value was “inactive”. With `FC(F)(F)c1cccc(-c2cn(Cc3ccccc3)c3ccccc23)c1` the “% of max PAR4-AP calcium response” value was “inactive”. For `NS(=O)(=O)c1ccc(CCNc2ncnc3c2c(-c2ccccc2)cn3-c2cccc(Cl)c2)cc1`, the “% of max PAR4-AP calcium response” value was “inactive”. With `COc1ccc2c(c1)c(C(=O)N1CCCC1)c(C)n2Cc1ccccc1` the “% of max PAR4-AP calcium response” value was “inactive”. For `O=C(Cn1cc(C(=O)C(F)(F)F)c2cc(Br)ccc21)N1CCCCC1`, the “% of max PAR4-AP calcium response” value was “inactive”. For `Oc1ccccc1-c1nc2c3c(-c4ccccc4)c(-c4ccccc4)n(Cc4ccco4)c3ncn2n1`, the “% of max PAR4-AP calcium response” value was “inactive”. For `COc1ccc(-n2cc(-c3ccccc3)c3c(=O)[nH]cnc32)cc1`, the “% of max PAR4-AP calcium response” value was “inactive”. With `CNc1ccccc1-n1ccc(-c2ccccc2)n1` the “% of max PAR4-AP calcium response” value was “inactive”. `c1ccc(COc2ccc(-c3cn(Cc4ccccc4)c4ccccc34)cc2)cc1` was tested, and the “% of max PAR4-AP calcium response” value was “inactive”. In the case of `CN(C)c1ccc(/C=N/NC(=O)c2ccn(Cc3ccc(Cl)cc3)n2)cc1`, the “% of max PAR4-AP calcium response” value is reported as “inactive”. For `CC(=O)n1cc(C(C[N+](=O)[O-])SCc2ccccc2)c2ccccc21` (centres undefined), the “% of max PAR4-AP calcium response” value was “inactive”. In the case of `CSc1ccc(-c2cn(Cc3ccccc3)c3ccccc23)cn1`, the “% of max PAR4-AP calcium response” value is reported as “inactive”. For `COc1ccc(OCCn2cc(C(=O)C(F)(F)F)c3ccccc32)cc1`, the “% of max PAR4-AP calcium response” value was “inactive”. In the case of `Clc1ccc(-n2cc(-c3ccccc3)c3c(N4CCOCC4)ncnc32)cc1`, the “% of max PAR4-AP calcium response” value is reported as “inactive”. `Cc1c(C)n(C(=O)CSc2ncccn2)c2ccccc12` was tested, and the “% of max PAR4-AP calcium response” value was “inactive”. For `COc1ccc(Nc2ncnc3c2c(-c2ccccc2)cn3-c2ccc(Br)cc2)cc1OC`, the % of max PAR4-AP calcium response was 38.7%. In the case of `Fc1ccc(OCCn2cc(C(=S)N3CCOCC3)c3ccccc32)cc1`, the % of max PAR4-AP calcium response is reported as 38%. In the case of `CCc1nn(-c2ccccc2)c2nc(-c3cccc(OC)c3)c3cc(OC)c(OC)cc3c12`, the “% of max PAR4-AP calcium response” value is reported as “inactive”. `Cc1c(CCO)c2ccccc2n1-c1ccccc1` was tested, and the “% of max PAR4-AP calcium response” value was “inactive”. `CCSc1ncnc2c1c(-c1ccccc1)cn2-c1ccc(F)cc1` was tested, and the “% of max PAR4-AP calcium response” value was “inactive”. `Cc1ccc(C)c(NC(=O)Cn2cc(C(=O)C(F)(F)F)c3ccccc32)c1` was tested, and the “% of max PAR4-AP calcium response” value was “inactive”. In the case of `S=C(c1cn(Cc2ccccc2Cl)c2ccccc12)N1CCCC1`, the “% of max PAR4-AP calcium response” value is reported as “inactive”. With `Cc1ccc(-n2cc(-c3ccccc3)c3c(NC4CCCC4)ncnc32)cc1Cl` the “% of max PAR4-AP calcium response” value was “inactive”. In the case of `CCc1cc(C(=O)Cc2cnn(-c3ccccc3)c2)c(O)cc1O`, the “% of max PAR4-AP calcium response” value is reported as “inactive”. In the case of `CC(O)CNc1ncnc2c1c(-c1ccccc1)cn2-c1ccccc1` (centres undefined), the “% of max PAR4-AP calcium response” value is reported as “inactive”. `FC(F)(F)c1cccc(-n2cc(-c3ccccc3)c3c(NCCN4CCOCC4)ncnc32)c1` was tested, and the “% of max PAR4-AP calcium response” value was “inactive”. For `Cc1c(C)n(CC(O)CNCCO)c2ccccc12` (centres undefined), the “% of max PAR4-AP calcium response” value was “inactive”. In the case of `NC(=O)C1CCN(c2ncnc3c2c(-c2ccccc2)cn3-c2ccc(Cl)cc2)CC1`, the “% of max PAR4-AP calcium response” value is reported as “inactive”. For `CCc1nn(-c2ccccc2)c2nc(-c3ccccc3OC)c3cc(OC)c(OC)cc3c12`, the “% of max PAR4-AP calcium response” value was “inactive”. `Cc1c(C)n(CC(O)CNc2ccccc2)c2ccccc12` (centres undefined) was tested, and the “% of max PAR4-AP calcium response” value was “inactive”. In the case of `CC(C)Nc1ncnc2c1c(-c1ccccc1)cn2-c1cccc(C(F)(F)F)c1`, the “% of max PAR4-AP calcium response” value is reported as “inactive”. `CCn1ccc(C(=O)Nc2ccc(Cl)cc2Cl)n1` was tested, and the “% of max PAR4-AP calcium response” value was “inactive”. For `CCCNc1ncnc2c1c(-c1ccccc1)cn2-c1ccccc1`, the “% of max PAR4-AP calcium response” value was “inactive”. `Cc1nn(-c2ccccc2)c2[nH]c(C(F)(F)F)cc(=O)c12` was tested, and the “% of max PAR4-AP calcium response” value was “inactive”. In the case of `Cc1cccc(NC(=O)Cn2cc(C(=O)C(F)(F)F)c3ccccc32)c1`, the “% of max PAR4-AP calcium response” value is reported as “inactive”. With `CC(=O)n1cc(-c2ccncc2)c2ccccc21` the “% of max PAR4-AP calcium response” value was “inactive”. In the case of `COc1ccc(C(C[N+](=O)[O-])c2c(-c3ccccc3)n(C)c3ccccc23)cc1` (centres undefined), the “% of max PAR4-AP calcium response” value is reported as “inactive”. In the case of `COc1ccc2c(c1)c(C(=O)OCCN(C)C)c(C)n2C`, the % of max PAR4-AP calcium response is reported as 37.4%. For `O=C(CCc1cn(Cc2ccccc2)c2ccccc12)NCCN1CCOCC1`, the “% of max PAR4-AP calcium response” value was “inactive”. In the case of `COc1ccc(-c2cn(Cc3cccc(-c4ccsc4)c3)c3ccccc23)cn1`, the “% of max PAR4-AP calcium response” value is reported as “inactive”. With `Cc1cn(CC(=O)c2ccccc2)c2ccccc12` the “% of max PAR4-AP calcium response” value was “inactive”. With `O=C(c1cn(CCOc2ccc3c(c2)OCO3)c2ccc(Br)cc12)C(F)(F)F` the “% of max PAR4-AP calcium response” value was “inactive”. With `Cc1ccc(-n2cc(-c3ccccc3)c3c(N4CCCC4)ncnc32)cc1Cl` the “% of max PAR4-AP calcium response” value was “inactive”. `Cn1cc(CC(=O)NCCN2CCOCC2)c2ccccc21` was tested, and the “% of max PAR4-AP calcium response” value was “inactive”. With `Cc1ccc(-n2cc(-c3ccccc3)c3c(N4CCCC4)ncnc32)cc1` the “% of max PAR4-AP calcium response” value was “inactive”. For `Cc1cc(C)nc(SCC(=O)n2c(C)c(C)c3ccccc32)n1`, the “% of max PAR4-AP calcium response” value was “inactive”. For `Cn1cc(CC(=O)NCCCN2CCCC2=O)c2ccccc21`, the “% of max PAR4-AP calcium response” value was “inactive”. For `OCCc1cn(-c2ccccc2)c2ccccc12`, the “% of max PAR4-AP calcium response” value was “inactive”. For `Fc1ccc(Cn2cc(C(=S)N3CCCC3)c3ccccc32)cc1`, the “% of max PAR4-AP calcium response” value was “inactive”. For `CCN1CCN(c2ncnc3c2c(-c2ccccc2)cn3-c2ccc(Br)cc2)CC1`, the “% of max PAR4-AP calcium response” value was “inactive”. In the case of `COc1ccc2c(c1)c(C(C)=O)c(C)n2-c1cccc(Br)c1`, the “% of max PAR4-AP calcium response” value is reported as “inactive”. For `COc1ccc(-n2nc(C(=O)NCCC3=CCCCC3)c3c4ccccc4n(C)c3c2=O)cc1Cl`, the “% of max PAR4-AP calcium response” value was “inactive”. In the case of `COc1ncc(-c2cn(Cc3ccccc3)c3ccccc23)cn1`, the “% of max PAR4-AP calcium response” value is reported as “inactive”. With `CC(C)Oc1ccc(-c2cn(Cc3ccccc3)c3ccccc23)cc1F` the “% of max PAR4-AP calcium response” value was “inactive”. With `Cc1ccc(-n2nc(C(=O)N3CCC(C#N)CC3)c3c4ccccc4n(C)c3c2=O)cc1` the “% of max PAR4-AP calcium response” value was “inactive”. `COc1cc(NC(=O)c2ccc3c(c2)c(C)c(C)n3C)cc(OC)c1` was tested, and the “% of max PAR4-AP calcium response” value was “inactive”. In the case of `CCn1c(COC)c(-c2ccccc2)c2cc([N+](=O)[O-])ccc21`, the “% of max PAR4-AP calcium response” value is reported as “inactive”. In the case of `O=C(Cn1cc(CO)c2ccccc21)Nc1ccc(Cl)cc1`, the “% of max PAR4-AP calcium response” value is reported as “inactive”. In the case of `CC(C)COc1ccc(-c2cn(Cc3ccccc3)c3ccccc23)cc1`, the “% of max PAR4-AP calcium response” value is reported as “inactive”. `O=C(Cn1cc(C(=S)N2CCOCC2)c2ccccc21)N1CCOCC1` was tested, and the “% of max PAR4-AP calcium response” value was “inactive”. `O=C(CSc1ncnc2c1c(-c1ccccc1)cn2-c1ccc(F)cc1)c1ccccc1` was tested, and the “% of max PAR4-AP calcium response” value was “inactive”. In the case of `COc1cc(OC)cc(-c2cn(Cc3ccccc3)c3ccccc23)c1`, the “% of max PAR4-AP calcium response” value is reported as “inactive”. For `O=C(Cn1cc(CO)c2ccccc21)Nc1ccccc1`, the “% of max PAR4-AP calcium response” value was “inactive”. In the case of `Fc1ccc(CNc2ncnc3c2c(-c2ccccc2)cn3-c2ccc(F)cc2)cc1`, the “% of max PAR4-AP calcium response” value is reported as “inactive”. In the case of `CCn1ccc(C(=O)NC2CCCCC2)n1`, the “% of max PAR4-AP calcium response” value is reported as “inactive”. `OCCCc1cn(-c2ccccc2)c2ccccc12` was tested, and the “% of max PAR4-AP calcium response” value was “inactive”. `Cc1cc(-c2cn(Cc3ccccc3)c3ccccc23)cnc1F` was tested, and the “% of max PAR4-AP calcium response” value was “inactive”. `OC(CN1CCCCC1)Cn1c2c(c3ccccc31)CCCC2` (centres undefined) was tested, and the “% of max PAR4-AP calcium response” value was “inactive”. For `COc1ccc(-n2nc(C(=O)Nc3cccc(C)n3)c3c4ccccc4n(C)c3c2=O)cc1Cl`, the “% of max PAR4-AP calcium response” value was “inactive”. For `CCOc1ccc(NC(=O)Cn2cc(C(=O)C(F)(F)F)c3ccccc32)cc1`, the “% of max PAR4-AP calcium response” value was “inactive”. In the case of `Cc1ccc(-n2cc(-c3ccccc3)c3c(NCc4ccc5c(c4)OCO5)ncnc32)cc1Cl`, the “% of max PAR4-AP calcium response” value is reported as “inactive”. `Cc1c(C)n(CC(O)CNCCCO)c2ccccc12` (centres undefined) was tested, and the “% of max PAR4-AP calcium response” value was “inactive”. In the case of `COc1ccc(-n2cc(-c3ccccc3)c3c(NCCO)ncnc32)cc1`, the “% of max PAR4-AP calcium response” value is reported as “inactive”. For `O=C(Nc1cccc(Br)c1)c1ccn(C(=O)Nc2ccc(Cl)cc2)n1`, the “% of max PAR4-AP calcium response” value was “inactive”. `CSc1ncnc2c1c(-c1ccccc1)cn2-c1ccc(F)cc1` was tested, and the “% of max PAR4-AP calcium response” value was “inactive”. For `COc1ccc2c(c1)c(C(=O)CNc1nc(C)c(C)s1)c(C)n2C`, the “% of max PAR4-AP calcium response” value was “inactive”. With `FC(F)(F)c1cccc(-n2cc(-c3ccccc3)c3c(NC4CCCC4)ncnc32)c1` the “% of max PAR4-AP calcium response” value was “inactive”. With `COc1ccccc1OCCn1cc(C(=S)N2CCCC2)c2ccccc21` the “% of max PAR4-AP calcium response” value was “inactive”. For `O=c1c2ccccc2nc(/C=C/c2cn(Cc3ccccc3)c3ccccc23)n1CCCO`, the “% of max PAR4-AP calcium response” value was “inactive”. For `Clc1ccc(-n2cc(-c3ccccc3)c3c(NCc4ccc5c(c4)OCO5)ncnc32)cc1`, the “% of max PAR4-AP calcium response” value was “inactive”. `COc1cc(Nc2ncnc3c2c(-c2ccccc2)cn3-c2ccccc2)cc(OC)c1OC` was tested, and the “% of max PAR4-AP calcium response” value was “inactive”. With `O=C(c1cn(Cc2ccc(F)cc2)c2ccccc12)C(F)(F)F` the “% of max PAR4-AP calcium response” value was “inactive”. In the case of `Fc1ccccc1Cn1cc(C(=S)N2CCOCC2)c2ccccc21`, the “% of max PAR4-AP calcium response” value is reported as “inactive”. In the case of `CC(C)Sc1ncnc2c1c(-c1ccccc1)cn2-c1cccc(F)c1`, the “% of max PAR4-AP calcium response” value is reported as “inactive”. With `Fc1ccc(-c2cn(Cc3ccccc3)c3ccccc23)c(F)n1` the “% of max PAR4-AP calcium response” value was “inactive”. `COc1ccc(C)cc1NC(=O)Cc1cn(C)c2ccccc12` was tested, and the “% of max PAR4-AP calcium response” value was “inactive”.
